Experimental data from publication PMC5839514 (MedChemComm, 2017).
Like-named read-outs stand apart in the source and are kept apart here.

Legend:
[1] = Water solubility; type: physicochemical; conditions: for Water solubility of hydrochloride salt: hydrochloride salts
[2] = system: cyclin-dependent kinase inhibitor p21^Wif1/Cip1; test: Western blot of p21^Wif1/Cip1 in LS174T cells; type: cell-based; conditions: 300 nM
[3] = system: cyclin D1; test: Western blot of cyclin D1 in LS174T cells; type: cell-based; conditions: 300 nM
Procedure, shortened: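 LS174T colon cancer cells were exposed to test compound at 300 nM. Lysates were immunoblotted with antibodies against cyclin D1, p21Wif1/Cip1 and β-tubulin.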

[4] = system: LS174T colon cancer cells; conditions: cited from earlier work; for Inhibition of proliferation (%) of LS174T cells: Table 1
[5] = system: lung epithelial BEAS-2B; test: Cell proliferation assay, normal lung epithelial BEAS-2B cells; type: cell-based
Procedure, shortened: (§1)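 Cells were obtained from a university collaborator and grown in RPMI or DMEM with 5% or 10% fetal bovine serum plus 1% penicillin/streptomycin. The medium for each line is not specified. Cells were seeded at 3 × 10^4 per well and treated with test compound or DMSO. After 4 days, cell number and viability were counted on an automated cell viability analyzer.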

[6] = system: HT-29; test: Cell proliferation assay, HT-29 colon cancer cells; type: cell-based
Procedure, shortened: (§2)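 Cells were kept in RPMI or DMEM with 5% or 10% fetal bovine serum and 1% penicillin/streptomycin. They were plated at 3 × 10^4 cells per well in 12-well plates and treated with DMSO or test compound. After 4 days, cell number and viability were counted on a Vi-Cell viability analyzer. Inhibition is relative to DMSO.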

[7] = system: LS174T colon cancer cells; test: Cell proliferation assay, LS174T colon cancer cells; type: cell-based; conditions: Table 3
Procedure, shortened: as §2

[8] = system: fibroblast HEL 299 cells; test: Cell proliferation assay, normal fibroblast HEL 299 cells; type: cell-based
Procedure, shortened: as §1

CN(C)c1ncc(C#Cc2c(F)cccc2F)c2ncccc12 [Compound 5pp, 8-((2,6-Difluorophenyl)ethynyl)-N,N-dimethyl-1,6-naphthyridin-5-amine]
Water solubility of hydrochloride salt [1]: completely water-soluble

CN1CCN(c2ncc(C#Cc3c(F)cccc3F)c3ccccc23)CC1.Cl [Compound 5oo, 4-((2,6-Difluorophenyl)ethynyl)-1-(4-methylpiperazin-1-yl)isoquinoline]
Water solubility of hydrochloride salt [1]: completely water-soluble

CNc1ncc(C#Cc2c(F)cccc2F)c2ccccc12 [Compound 5nn, 4-((2,6-Difluorophenyl)ethynyl)-N-methylisoquinolin-1-amine]
Effect on p21^Wif1/Cip1 (western blot) [2]: induced cyclin-dependent kinase inhibitor p21^Wif1/Cip1 | Effect on cyclin D1 (western blot) [3]: inhibited cyclin D1

CN(C)c1ccc(C#Cc2c(F)cccc2F)cc1 [Compound 2, 4-((2,6-difluorophenyl)ethynyl)-N,N-dimethylaniline]
Inhibition of cell proliferation (%) of colon cancer LS174T cells ([4]; 30 nM, Table 2): 57±1.2% | Inhibition of proliferation (%) of LS174T cells ([4]; 100 nM): 85.2±0.5% | Inhibition of proliferation (%) of LS174T cells ([4]; 1 μM): 99.5±0.1% | Water solubility ([1]; parent compound): sparingly water-soluble | Effect on p21^Wif1/Cip1 (western blot) [2]: induced cyclin-dependent kinase inhibitor p21^Wif1/Cip1 | Effect on cyclin D1 (western blot) [3]: inhibited cyclin D1

N.N.[Cl][Pt][Cl] [Cisplatin]
Percentage inhibition of the proliferation of normal cells ([5]; 1 μM): 39.2±14.9% | Percentage inhibition of the proliferation of normal cells ([5]; 10 μM): 82.4±0.2% | Percentage inhibition of the proliferation of colon cancer cells ([6]; 1 μM): 4.4±5.9% | Percentage inhibition of the proliferation of colon cancer cells ([6]; 10 μM): 72.7±3.5% | Percentage inhibition of the proliferation of colon cancer cells ([7]; 1 μM): 24.2±5.6% | Percentage inhibition of the proliferation of colon cancer cells ([7]; 10 μM): 82.1±1.4% | Percentage inhibition of the proliferation of normal cells ([8]; 1 μM): 37.5±4.1% | Percentage inhibition of the proliferation of normal cells ([8]; 10 μM): 57.8±0.3%

CN(C)c1ncc(C#Cc2c(F)cccc2F)c2ccccc12 [Compound 5mm, 4-((2,6-Difluorophenyl)ethynyl)-N,N-dimethylisoquinolin-1-amine]
Effect on p21^Wif1/Cip1 (western blot) [2]: induced cyclin-dependent kinase inhibitor p21^Wif1/Cip1 | Effect on cyclin D1 (western blot) [3]: inhibited cyclin D1
